The text below walks through data of the RNAGym collection of RNA variant scans (doi:10.1126/science.aae0568).

B1: tRNA (parent)
chain: GUUCCGUUGGCGUAAUGGUAACGCGUCUCCCUCCUAAGGAGAAGACUGCGGGUUCGAGUCCCGUACGGAACG

Variants at the floor of the assay were thinned out.

In this series the parent is B1. The series can be described thus: yeast fitness relative to wild type (ratio to wild type); higher = fitter; tRNA-Arg(CCU), competitive growth, 37 C, YPD. Summed up: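 Gene amplicons from the start population and from each of six end populations were read by 100-nucleotide paired-end sequencing. Those end populations came from pooled Saccharomyces cerevisiae strains carrying tRNA-Arg(CCU) gene variants at the native locus, competed in YPD at 37°C for 24 hours. Fitness relative to wild type was worked out from changes in genotype frequencies. Genotypes needed ≥ 100 starting reads, and estimates < 0.5 were set to 0.5.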
As to C4G G17A A57U U59C, the yeast fitness was at most 0.5. The value for C4G U35C C55G was at most 0.5. The value for C4G C66A was 0.61; that for C4U A15C G51C A57G was at most 0.5; that for C4G U32A C34G G41C G68A was at most 0.5.

On to C4G U13A C29U A40C, for which the yeast fitness was at most 0.5.

Take C4G U28A C31G A57G C62U: the yeast fitness was 0.532. The value for C4G C33U A37U G38A A42C was at most 0.5. On to C4U A37U C66A, for which the yeast fitness was found to be 0.542.

Regarding C4G C55U C66G, the yeast fitness was at most 0.5. On to C4G G18A A57C, for which the yeast fitness was at most 0.5. With C4U A15C A43G G44A U47A C49G the figure was at most 0.5; with C4G G6A U13G A14G A69U, at most 0.5; with C4U A15U U16A G23C G25A A57U A69U, at most 0.5. The value for C4G U8C C60U G63C G68A was at most 0.5. For the variant C4G U16A A43C, the yeast fitness was at most 0.5. With C4G U7C A45U G48C, the yeast fitness was at most 0.5. As to C4G C30G G41C A70U, the yeast fitness was at most 0.5.

For the variant C4U A14U A21C A45C A69U, the yeast fitness was at most 0.5. The value for C4U A21G C22A C46A was 0.563; that for C4U A37G G39C A65G was at most 0.5; that for C4U A37G G41C C55G was 0.537. With C4G U8C C34G U47A C49A A65G the figure was at most 0.5; with C4G U47C U59G, at most 0.5; with C4U A14U, 0.611. With C4G U7G A43C the figure was 0.687; with C4G G9A C49A C55U, at most 0.5. Consider C4U A14U C22U A40U G44C A57C, for which the yeast fitness was at most 0.5. C4G C34U: the yeast fitness worked out at 0.624. The value for C4G C34G was 0.574; that for C4G U8G G9A C11U C49A was at most 0.5. Take C4G U59C A69C: the yeast fitness was 0.778. The value for C4G C49U C66U was 0.681.

Consider C4U A21C G44A, for which the yeast fitness was at most 0.5.

For C4G C30G C33A C61G, the yeast fitness was at most 0.5. With C4U A14G C46G the figure was 0.659; with C4G G12U A14C U16C C49U A65G, at most 0.5; with C4G C62A G67C, at most 0.5. The value for C4G U47G U59A C66A was at most 0.5; that for C4G G18C A57C was at most 0.5.

Consider C4G G56C A70G, for which the yeast fitness is at most 0.5. With C4G U8C C24U A43G the figure was 0.527; with C4G G17A G50A C55U G67C, at most 0.5. With C4G G18C A45G C62A A69C the figure was at most 0.5; with C4G U16A A36C A57C C61A U64C, at most 0.5. On to C4G G9A G12C C29A G50C, for which the yeast fitness is at most 0.5. With C4U A20U U35A G38A the figure was at most 0.5; with C4U A15C G63A, at most 0.5. The value for C4G G25A C49U G50U G63C was at most 0.5. The value for C4G G63A was 0.813; that for C4G C31U A57U was 0.665; that for C4G G10C G12A A36C U54G C60U A70G was 0.615.

C4G U53A A65C: the yeast fitness was at most 0.5. The value for C4U A43C A65U was 0.75; that for C4G C31U C55A was at most 0.5; that for C4U A14G A15G C22U C46U A70U was at most 0.5.

On to C4G G17C C33G U47A, for which the yeast fitness was 0.689. C4U A15U C66U: the yeast fitness worked out at 0.649.

Regarding C4U A15G G23C A37U C49U A65U, the yeast fitness turned out to be 0.525.

For the variant C4U A15U U28C A57G, the yeast fitness was at most 0.5.

Consider C4G U26A C30U G48A U54A C55G A65U, for which the yeast fitness is at most 0.5. With C4G U13A G63A the figure was at most 0.5. The value for C4G C31G C55U was 0.516; that for C4U A20C U26G was 0.552; that for C4G C30A C49G A65C was at most 0.5. With C4G U32C A45U the figure was 0.537. Turning to C4U A43C, the yeast fitness turned out to be 1.01.

Turning to C4U A43U, the yeast fitness was 0.963. With C4G G9A A45C A57C G58C the figure was at most 0.5; with C4G C30G U54A C55U, at most 0.5.

Take C4G G17C C33G U59C: the yeast fitness was at most 0.5. The value for C4U A21C A57U was at most 0.5. The value for C4G U16C G44A G48A G50C C66G was at most 0.5. For the variant C4G G17A G25C C66U, the yeast fitness was at most 0.5. The value for C4U A21G was 1.1; that for C4G U8A G12A G48A was 0.511. With C4U A43G C49U G68A the figure was at most 0.5. The value for C4G C34U C66G was at most 0.5; that for C4U A20U U53C G67C was at most 0.5. With C4G G6A C24U A40U C49A, the yeast fitness was at most 0.5. As for C4G G10A U13A U26G C27G C29U C33U U53C C61U, the yeast fitness is at most 0.5. With C4G U7A A42C G48C the figure was at most 0.5; with C4G G6A G23A A43G G48C, at most 0.5; with C4G C30U C55U, at most 0.5.

In the case of C4G G17A A69C, the yeast fitness was 0.525. On to C4G U16C, for which the yeast fitness is 0.806. The value for C4G U16A was 0.9; that for C4G C34U G63A was at most 0.5; that for C4G G25C A45C C46A was 0.619. With C4U A21U U26G G58A the figure was 0.522. The value for C4G U32G C33U A37U A65G was at most 0.5; that for C4U A15C C46U was 0.7; that for C4G G10C U35C G38U C46G was at most 0.5. Take C4G U13C C49U C60G A65U: the yeast fitness is at most 0.5. With C4G G18C A37C A57C the figure was at most 0.5; with C4U A15C C29G C30G A43C, at most 0.5.

For the variant C4G C62U, the yeast fitness came out at 0.869. As for C4G G51C U54A, the yeast fitness is at most 0.5. The value for C4U A14G G48C was 0.659; that for C4G U8A G12A G48A C62U was at most 0.5. With C4G C31G A70C the figure was 0.537; with C4G C34G G56A U59A, at most 0.5.

For C4G G58C C62U, the yeast fitness was determined as 0.651. The value for C4U A20G was 0.979; that for C4U A20U was 0.988. With C4U A21G C29G C31U G41A G50C A70C the figure was 0.599; with C4U A21C C30A C31G U32C G41C C55U, at most 0.5; with C4U A37G G39C, at most 0.5.

For C4G G17A A36U, the yeast fitness stood at 0.691. The value for C4U A15U U28C was 0.55; that for C4U A40U A42U C46U was at most 0.5; that for C4G C33U was 0.708. On to C4G G10U A14U C24U C33U G52A, for which the yeast fitness was 0.544. C4G U7A C11A A21C C29U C49U: the yeast fitness is at most 0.5. With C4U A20U C61G the figure was at most 0.5; with C4U A42U C61G, 0.593; with C4U A14G A70U, 0.787. With C4G U13A G17C C30U the figure was 0.657; with C4G G9C C27A A36G C46A C55U A65C, at most 0.5.

As for C4G G6C G9A A20G C55A C61A, the yeast fitness came to 0.615. The value for C4G G17A A43U C60A was at most 0.5. For the variant C4G C30U, the yeast fitness amounted to 0.852. Regarding C4G C30A, the yeast fitness was 0.679. The value for C4G U7G G12C A20U G63A C66A was at most 0.5. The value for C4G U19G A69U was at most 0.5.

In the case of C4U A42C, the yeast fitness was found to be 0.912. C4U A42G: the yeast fitness is 0.868. The value for C4G G41A A45U was 0.537; that for C4U A37C G38A was 0.613; that for C4G G6A was 0.977. Take C4U A21G U28G C60A: the yeast fitness is at most 0.5. The value for C4G U32A was 0.864; that for C4G U32C was 0.944. The value for C4G G10C G12C A21C G48C A57G G68C was 0.519; that for C4U A14G A45C G63C was at most 0.5; that for C4G U8C G51A C66A was at most 0.5.

For C4G G10C, the yeast fitness worked out at 0.659.

For C4G G6C G25A C29A C31A C33G, the yeast fitness is 0.59. Regarding C4G U8C C22G A42C C49U A57C, the yeast fitness worked out at 0.676. In the case of C4G U8A G12A G58A, the yeast fitness was at most 0.5. The value for C4G U53C was 0.776; that for C4G U7A C29U was 0.504. With C4U A20U U47G G58A C62A the figure was at most 0.5; with C4G C62U A69U, 0.672; with C4G U19A C27A, 0.741. With C4U A20C C34G A36G A65U the figure was at most 0.5. Consider C4U A14G C29A, for which the yeast fitness was at most 0.5. Regarding C4G U26C A40U C49U, the yeast fitness was at most 0.5. The value for C4U A15C G41A G63C was at most 0.5; that for C4G G17A C61U was 0.56; that for C4G C55U C61A was at most 0.5. With C4G G17A C55G A70U the figure was at most 0.5. Regarding C4G C55A, the yeast fitness turned out to be 0.778. With C4G C55G the figure was 0.612. On to C4G U16A A36C U54G C60U A70G, for which the yeast fitness is at most 0.5.

As for C4G U35C C55A A69U, the yeast fitness is at most 0.5. With C4G G6A C30A C34U C46U the figure was at most 0.5; with C4G U26C, 0.993. The value for C4G U26G was 0.856; that for C4G U26A was 0.796; that for C4U A20G U28C C31U G50C C55U C60G G63A C66U was 0.508.

On to C4G G9A G50C, for which the yeast fitness worked out at 0.642. The value for C4G U13A C30G was at most 0.5; that for C4G U28A G39A A65U G68A was at most 0.5; that for C4U A14U A69U was 0.651. The value for C4G G17C C33A G56C A70C was 0.542; that for C4G C34U G41A was at most 0.5.
